The campaign covered roughly 210,000 compounds. About 220 (0.1%) were called active.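 The calls were made as follows: active = signal enhancement of 30% or more; inactive = the rest.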 Shown is part of a subset that was picked to be rich in actives.
The compounds below were run against E3 ubiquitin-protein ligase Mdm2 (Homo sapiens) (UniProt Q00987) (assay: increase of MDM2 autoubiquitination reporter luminescence – cell-based, 1536-well, MDM2 E3 ligase inhibitor project, primary screen (AID 1230;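 also: luminescence tracks abundance of the self-degrading MDM2-luciferase fusion protein; higher signal means inhibition of MDM2 E3 ligase activity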)). Conditions: cell-based MDM2 ubiquitination luciferase reporter, 2 h; at 5 µM; active compounds read high; 0 = plate control, 100 = twice control, blank-subtracted.
Sequence of E3 ubiquitin-protein ligase Mdm2 (Homo sapiens) (Q00987 whole entry, looked up, the tested form may be a part): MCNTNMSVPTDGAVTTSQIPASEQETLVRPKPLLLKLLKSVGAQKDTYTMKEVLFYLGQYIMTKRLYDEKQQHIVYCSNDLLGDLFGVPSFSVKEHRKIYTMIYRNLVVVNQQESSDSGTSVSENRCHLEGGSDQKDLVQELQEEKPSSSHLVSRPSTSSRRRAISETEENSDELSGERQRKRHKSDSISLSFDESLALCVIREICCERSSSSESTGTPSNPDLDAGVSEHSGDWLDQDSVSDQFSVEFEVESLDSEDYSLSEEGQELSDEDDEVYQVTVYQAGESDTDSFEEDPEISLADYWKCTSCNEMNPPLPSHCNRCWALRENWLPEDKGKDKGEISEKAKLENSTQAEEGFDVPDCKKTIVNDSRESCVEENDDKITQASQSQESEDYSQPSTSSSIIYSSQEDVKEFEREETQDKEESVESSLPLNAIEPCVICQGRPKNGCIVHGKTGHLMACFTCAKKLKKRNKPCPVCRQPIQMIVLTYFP
In short: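 Buffer or medium: Cells held in DMEM | Assay system: Stable mammalian line carrying autodegrading MDM2–luciferase fusion reporter | Quantity: 2000 cells/well | Times: 4 h settle plus 2 h compound, 37 °C | Doses: One concentration, 5 µM, with 0.2% DMSO | Technique: Luminescence with SteadyLite reagent, 15 min at room temperature | Benchmarks: Plate controls and plate blanks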

Structure (SMILES) | signal enhancement
CCOC(=O)Cn1c(N)c(C(=O)OC)sc1=S | -0.11% (inactive)
Clc1cccc(CN2COc3c(cc(Cl)c4cccnc34)C2)c1 | 46.8% (active)
COc1cc(NC(=O)c2ccc(CNc3c(N4CCCC4)c(=O)c3=O)cc2)cc(OC)c1OC | -5.93% (inactive)
O=C(O)C#Cc1cccc2ccccc12 | -21.3% (inactive)
COc1ccccc1C1CCN(c2ccc([N+](=O)[O-])cn2)CC1 | -10.5% (inactive)
Cc1nc(-c2ccccc2)sc1-c1nnc(C2CC2)o1 | -9.04% (inactive)
Cc1nc2c(ncn2-c2ccccc2)c(=O)n1NC(=O)CN1CCCC1 | -14.3% (inactive)
O=C(CSc1nnnn1-c1ccc(O)cc1)c1ccc(F)cc1 | -12.1% (inactive)
O=C(NNC(=S)Nc1ccc(F)cc1)[C@H]1C[C@@H]1c1ccccc1 | -1.61% (inactive)
COC(=O)c1scc(S(=O)(=O)C(C)(C)C)c1-n1cccc1 | -17% (inactive)
CCOC(=O)c1oc2c(CN3CCN(CCO)CC3)c(O)c(CC)cc2c(=O)c1-c1nc2ccccc2s1 | -10.7% (inactive)
O=C1NNC(c2ccccc2)=N/C1=C\c1ccc(Cl)cc1 | -9.72% (inactive)
Cn1c(C(=O)NCCCN2CCCCC2)cc2sccc21 | -19.5% (inactive)
CC(C)(C)c1cc(NC(=O)NN2CCOCC2)nn1-c1c(Cl)cc(Cl)cc1Cl | -17.5% (inactive)
CCn1c(SCC(=O)N/N=C/c2ccncc2)nc2ccccc21 | -15.7% (inactive)
COc1cc(C=O)ccc1Oc1nnnn1-c1ccccc1 | -12.6% (inactive)
O=C(Nc1cccc(Cl)c1)Nc1nnc(-c2ccccc2)o1 | -7.54% (inactive)
Brc1ccc2c(c1)[C@H]1OCC[C@H]1[C@@H](c1cccs1)N2 | -17.3% (inactive)
CCCCCCCCCCCCN1C(=O)CSC1c1cccnc1 (configuration not stated) | -5.41% (inactive)
CC(=O)Nc1ccc(OCC(=O)NCc2ccc(C)cc2)cc1 | -12.3% (inactive)
Cc1onc(-c2c(Cl)cccc2Cl)c1C(=O)NNC(=O)c1c(-c2c(Cl)cccc2Cl)noc1C | -1.5% (inactive)
Clc1ccc(-c2cc(-c3ccccn3)on2)c(Cl)c1 | -77.9% (inactive)
Nc1nc(Sc2ncccc2[N+](=O)[O-])n[nH]1 | 1.65% (inactive)
CC1CN(c2nc(Nc3ccccc3)nc(N)c2[N+](=O)[O-])CC(C)O1 (configuration not stated) | -20.6% (inactive)
Fc1ccc(Nc2nnns2)cc1 | -6.61% (inactive)

Structure (SMILES) | signal enhancement
CC(C)CCNC(=O)C1CCC(CNc2c(N3CCC(C)CC3)c(=O)c2=O)CC1 (configuration not stated) | -5.11% (inactive)
COc1ccc(NC2=CC(=S)NC(C)(C)C2)cc1 | -2.53% (inactive)
O=C(CCN1C(=O)c2ccccc2C1=O)NNC(=O)c1ccc(Cl)cc1Cl | -8.02% (inactive)
O=C(N/N=C/c1ccccn1)c1cccnc1 | -13% (inactive)
O=C(NCCCN1CCN(c2ccccc2F)CC1)C1CCC(=O)N1C1CCCCC1 (configuration not stated) | -15.4% (inactive)
Nc1nc(NCC2CCCO2)nc(Nc2ccccc2F)c1[N+](=O)[O-] (configuration not stated) | 1.79% (inactive)
COc1c(N2CCN(C(=S)Nc3ccccc3F)C(C)C2)c(F)cc2c(=O)c(C(=O)O)cn(C3CC3)c12 (configuration not stated) | 0.25% (inactive)
N#Cc1ccc(Oc2ccc(C(F)(F)F)cc2NC(=O)c2ccc(F)cc2)cc1 | -13.7% (inactive)
Cc1nnc(C)c2c(C)n(N)c(C)c12 | -11.1% (inactive)
Cc1ccc(/C=C/C(=O)O)cc1S(=O)(=O)N1CCC(Cc2ccccc2)CC1 | -0.26% (inactive)
O=C(NCC1CCCO1)c1cc(-c2ccccc2)nc2ccccc12 (configuration not stated) | -4.98% (inactive)
COc1cc(C(CCN2CCN(c3ccccc3)CC2)c2c(OC)cc(OC)c3ccc(=O)oc23)cc(OC)c1OC (configuration not stated) | 17.2% (inactive)
Cc1cc(NC(=O)OC(C)C)ccc1-c1ccc(NC(=O)OC(C)C)cc1C | 0.08% (inactive)
CNC(=O)C(NC(=O)c1ccccc1)=C(C)C | -12.3% (inactive)
Cc1onc(NC(=O)c2ccc([N+](=O)[O-])o2)c1Br | -5.7% (inactive)
OCC1(Cc2ccccc2C(F)(F)F)CCN(Cc2ccncc2)CC1 | -8.35% (inactive)
NC(=O)CC(NC(=O)Cc1cccc2ccccc12)c1ccc(NCc2cc(F)ccc2F)c([N+](=O)[O-])c1 (configuration not stated) | 5.13% (inactive)
COc1ccc(CCNC(=O)C(=O)Nc2ccc3nc4n(c(=O)c3c2)CCCCC4)cc1OC | 3.62% (inactive)
CCOC(=O)CC1C(=O)NCCN1c1nc2c(C)cccn2c(=O)c1/C=C1\SC(=S)N(C(C)CC)C1=O (configuration not stated) | -24.8% (inactive)
O=C(Nc1nnc(-c2ccc(Cl)cc2)o1)c1ccccc1Br | 108% (active)
CC(C)(C)c1cc(P(=O)(c2ccccc2)c2ccccc2)ccc1O | -14% (inactive)
C/C(=N\NC(N)=S)c1cccnc1 | 54.3% (active)
Cn1nc(C(C)(C)C)c(NC(=O)c2sccc2Cl)c1C(C)(C)C | -2.73% (inactive)
Cc1cc(C)cc(NS(=O)(=O)c2ccc(F)cc2)c1 | -8.71% (inactive)
COc1ccc(NC(=O)C2=C(C)NC(=O)NC2c2ccccc2[N+](=O)[O-])cc1 (configuration not stated) | -9.62% (inactive)

Structure (SMILES) | signal enhancement
CC(C)C[C@H](CO)Nc1nc(N(C)c2cccc(Cl)c2)c2ncn(C(C)C)c2n1 | 10% (inactive)
CCOC(=O)c1c(NC(=S)NC)sc2c1CCCC2 | -8.08% (inactive)
OC(c1nnc(-c2ccccc2)o1)c1cccs1 (configuration not stated) | 31.9% (active)
O=C1C2C3C=CC(C3)C2C(=O)N1c1ccc(S(=O)(=O)Nc2nccs2)cc1 (configuration not stated) | -8.32% (inactive)
Cn1cnc([N+](=O)[O-])c1Sc1n[nH]c(N)n1 | -5.56% (inactive)
Clc1ccc(C[n+]2cc(-c3ccc(Cl)cc3)n3c2CCC3)cc1 | -12.4% (inactive)
O=C(CCl)Nc1cccc(CP(=O)(c2ccccc2)c2ccccc2)c1 | -14.8% (inactive)
COc1cccc(C(=O)Oc2cc(C)[nH]c(=O)c2[N+](=O)[O-])c1 | -90.1% (inactive)
COc1ccc(NC(=S)Nc2ccccc2Cl)cn1 | -15.3% (inactive)
Clc1ccc(CSc2nnc3c(n2)[nH]c2ccccc23)cc1 | -10.6% (inactive)
CCCC(=O)Nc1nnc(-c2ccccc2)o1 | -6.24% (inactive)
CC(C)COC(=O)n1c(=O)oc2ccc(S(=O)(=O)N3CCCCC3)cc21 | -7.89% (inactive)
O=c1[nH]n(-c2cccc(Cl)c2)c2ncccc12 | -4.4% (inactive)
NS(=O)(=O)c1ccc(NC(=O)COC(=O)c2cc3ccccc3oc2=O)cc1 | -3.08% (inactive)
CS(=O)(=O)c1ccc2nnn(OCC(=O)Nc3cccc(C#N)c3)c2c1 | -16.9% (inactive)
Cc1c(C(=O)N(Cc2ccccc2)Cc2cccnc2)cnn1-c1ccc(F)cc1 | -11.7% (inactive)
C/C(=N/Nc1nc(-c2ccccc2)c(CC(=O)O)s1)c1ccccc1 | -20.1% (inactive)
Cn1c(=NC(=O)c2ccc3c(c2)OCCO3)sc2cc(S(C)(=O)=O)ccc21 | 37% (active)
CCOC(=O)CN(C(=O)COc1nc(C)cc(C)c1C#N)c1ccc(Cl)cc1 | -12.8% (inactive)
COc1ccc(COCCN2CCN(S(=O)(=O)c3ccccc3)CCC2=O)cc1 | 16.8% (inactive)
Cc1ccc(NC(=O)OCc2cncs2)cc1 | -21.3% (inactive)
CCCc1nc2c(c(=O)c3ccccc3n2C)c(=O)n1-c1cc(C)cc(C)c1 | -9.46% (inactive)
CCC1(C)Cc2c(sc3nc(SC)[nH]c(=O)c23)CO1 (configuration not stated) | -9.94% (inactive)
O=C(NCCCn1ccnc1)C(=O)NCC1OCCN1S(=O)(=O)c1cc(F)ccc1F (configuration not stated) | -1.11% (inactive)
Cn1nnc2cc(C(=O)NCCC3=CCCCC3)ccc21 | -41.3% (inactive)

Structure (SMILES) | signal enhancement
CSc1sc(C(=O)NC(=O)NCc2cccnc2)c(C)c1-c1ccon1 | -12.8% (inactive)
S=c1[nH]nc(-c2cccs2)n1/N=C/c1cn(-c2ccccc2)nc1-c1ccc(Cl)cc1 | -7.25% (inactive)
Cc1onc(-c2ccc(Cl)cc2)c1-c1ccnn1S(=O)(=O)c1ccc(Cl)cc1 | -0.58% (inactive)
COc1ccc(CS(=O)/C(Cl)=C(/Cl)C(=O)Nc2ccc(OC)nc2)cc1 (configuration not stated) | 53.8% (active)
c1csc(-c2nnc(COc3ncnc4sccc34)o2)c1 | -10.9% (inactive)
COC(=O)N(NC(=O)C(O)(C(C)C)C(C)C)c1ccccc1 | -12.4% (inactive)
Oc1c(Br)cc(/C=N/NC(=S)NCC2CCCO2)cc1Br (configuration not stated) | -4.26% (inactive)
O=C(NN1C(=O)C2C(C1=O)C1C=CC2C12CC2)c1ccccc1Cl (configuration not stated) | -6.98% (inactive)
CCOC(=O)C1CCN(C(=O)Nc2ccc(C)c(Cl)c2)CC1 | -11.1% (inactive)
CCN(CC)CCn1c(N)c(S(=O)(=O)c2ccccc2)c2nc3ccccc3nc21 | -7.92% (inactive)
O=C(CNCc1ccc(Cl)cc1)Nc1cccc(C(=O)O)c1 | 35.7% (active)
COc1ccc(Cc2cc(-c3ccc(F)cc3)n[nH]c2=O)cc1 | -10.5% (inactive)
Cc1cccc(N(C)C(=O)c2cc3c(=O)[nH]c4ccc(C)cc4c3s2)c1 | 2.91% (inactive)
O=c1[nH]c2cccnc2n1-c1ccc([N+](=O)[O-])cc1 | -12% (inactive)
Cc1cccc(-[n+]2c(-c3cccc(Br)c3)[nH]c3nc4ccccc4nc32)c1 | -76.7% (inactive)
O=C(C[n+]1cc(-c2ccc(Cl)c(Cl)c2)n2c1CCC2)c1cccs1 | -2.63% (inactive)
Cn1nccc1NC(=O)Nc1ccc(OC(F)(F)F)cc1 | -5.96% (inactive)
COc1ccc(CCNC(=O)C2CC3Cn4c(nc5cc(C)c(C)cc54)C3N2C)cc1 (configuration not stated) | 13% (inactive)
Nc1ccc(-c2nnc(-c3ccc(-c4ccccc4)cc3)o2)cc1 | -17.1% (inactive)
O=C(CCS(=O)(=O)c1ccccc1Cl)Nc1ccc(S(=O)(=O)Nc2ncccn2)cc1 | -14.3% (inactive)
Cc1ccc(S(=O)(=O)NC(=O)N2CCCN(Cc3ccc(F)cc3)CC2)cc1 | -8.58% (inactive)
COc1ccc(NC(=O)CSc2ncnc3[nH]ncc23)cc1 | -3.15% (inactive)

Source: PubChem BioAssay AID1230 (PCMD, 2008)
